Assays:
[1] = molecular target: Nitric oxide synthase, inducible (Homo sapiens, UniProt P35228); experiment: Inhibitory activity against human inducible nitric oxide synthase
How it was run: (§1)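 Recombinant human enzymes expressed in Sf9 cells by baculovirus and partially purified on DEAE-Sepharose from soluble extracts. Assay in 50 mM Tris pH 7.6 with BSA, DTT, CaCl2, FAD, tetrahydrobiopterin, NADPH, 30 µM final L-arginine with L-[2,3-3H]arginine. Endothelial form also given 40 nM calmodulin. 15 min at 37 °C, stopped with EGTA buffer. [3H]citrulline isolated on cation exchange and counted. IC50 from eight concentrations, at least duplicate.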

Nitric oxide synthase 1 = Nitric oxide synthase 1 (Homo sapiens, UniProt P29475); experiment: Inhibitory activity against human Neuronal nitric oxide synthase
Nitric oxide synthase 3 = molecular target: T1, Nitric oxide synthase 3 (Homo sapiens, UniProt P29474); experiment: Inhibitory activity against human Endothelial nitric oxide synthase; how it was run: as §1
T1 sequence (P29474 whole entry): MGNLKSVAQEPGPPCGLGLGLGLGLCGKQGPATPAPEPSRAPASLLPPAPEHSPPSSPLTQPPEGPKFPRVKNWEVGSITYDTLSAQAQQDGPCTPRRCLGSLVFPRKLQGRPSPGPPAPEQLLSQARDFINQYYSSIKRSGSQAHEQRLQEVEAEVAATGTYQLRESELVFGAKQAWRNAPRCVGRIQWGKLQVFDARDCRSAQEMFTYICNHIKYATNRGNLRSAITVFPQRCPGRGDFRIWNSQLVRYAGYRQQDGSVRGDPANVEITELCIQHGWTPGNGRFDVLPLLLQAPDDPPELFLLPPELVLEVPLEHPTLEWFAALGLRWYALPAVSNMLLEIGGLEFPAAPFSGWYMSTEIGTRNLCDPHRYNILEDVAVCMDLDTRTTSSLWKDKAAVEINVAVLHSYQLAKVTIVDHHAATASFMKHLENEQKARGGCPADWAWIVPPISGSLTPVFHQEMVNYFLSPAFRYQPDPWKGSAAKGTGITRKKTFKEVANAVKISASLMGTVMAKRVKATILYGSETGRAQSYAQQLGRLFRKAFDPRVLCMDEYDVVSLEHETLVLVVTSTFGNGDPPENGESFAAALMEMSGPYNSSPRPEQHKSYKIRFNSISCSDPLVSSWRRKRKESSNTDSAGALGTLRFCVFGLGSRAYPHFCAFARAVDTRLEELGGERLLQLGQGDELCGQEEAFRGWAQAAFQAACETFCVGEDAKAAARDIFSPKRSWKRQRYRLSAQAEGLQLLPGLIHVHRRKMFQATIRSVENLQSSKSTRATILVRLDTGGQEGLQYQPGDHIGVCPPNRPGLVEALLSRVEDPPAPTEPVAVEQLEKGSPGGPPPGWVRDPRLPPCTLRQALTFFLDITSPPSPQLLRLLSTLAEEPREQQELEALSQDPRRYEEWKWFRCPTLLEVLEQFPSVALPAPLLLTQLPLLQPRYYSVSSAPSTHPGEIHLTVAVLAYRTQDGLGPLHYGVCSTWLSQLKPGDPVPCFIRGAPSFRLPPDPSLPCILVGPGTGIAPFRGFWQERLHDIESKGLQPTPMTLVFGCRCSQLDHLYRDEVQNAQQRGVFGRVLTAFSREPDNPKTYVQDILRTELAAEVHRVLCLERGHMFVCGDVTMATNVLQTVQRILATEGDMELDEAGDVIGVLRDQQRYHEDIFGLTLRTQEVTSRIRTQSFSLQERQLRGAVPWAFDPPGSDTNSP

[2] = Selectivity is defined as the ratio of the IC50(hncNOS) to IC50(hiNOS)
How it was run: (§2)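 Ratio of IC50 for the endothelial or neuronal isoform to IC50 for the inducible isoform. All three recombinant human enzymes were assayed by [3H]arginine-to-[3H]citrulline conversion at 30 µM final L-arginine, 37 °C for 15 min. Both constitutive isoforms had 40 nM calmodulin. Each compound tested at eight concentrations.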

[3] = Selectivity is defined as the ratio of the IC50(hecNOS) to IC50(hiNOS); how it was run: as §2

Sequence of Nitric oxide synthase 1 (P29475 whole entry): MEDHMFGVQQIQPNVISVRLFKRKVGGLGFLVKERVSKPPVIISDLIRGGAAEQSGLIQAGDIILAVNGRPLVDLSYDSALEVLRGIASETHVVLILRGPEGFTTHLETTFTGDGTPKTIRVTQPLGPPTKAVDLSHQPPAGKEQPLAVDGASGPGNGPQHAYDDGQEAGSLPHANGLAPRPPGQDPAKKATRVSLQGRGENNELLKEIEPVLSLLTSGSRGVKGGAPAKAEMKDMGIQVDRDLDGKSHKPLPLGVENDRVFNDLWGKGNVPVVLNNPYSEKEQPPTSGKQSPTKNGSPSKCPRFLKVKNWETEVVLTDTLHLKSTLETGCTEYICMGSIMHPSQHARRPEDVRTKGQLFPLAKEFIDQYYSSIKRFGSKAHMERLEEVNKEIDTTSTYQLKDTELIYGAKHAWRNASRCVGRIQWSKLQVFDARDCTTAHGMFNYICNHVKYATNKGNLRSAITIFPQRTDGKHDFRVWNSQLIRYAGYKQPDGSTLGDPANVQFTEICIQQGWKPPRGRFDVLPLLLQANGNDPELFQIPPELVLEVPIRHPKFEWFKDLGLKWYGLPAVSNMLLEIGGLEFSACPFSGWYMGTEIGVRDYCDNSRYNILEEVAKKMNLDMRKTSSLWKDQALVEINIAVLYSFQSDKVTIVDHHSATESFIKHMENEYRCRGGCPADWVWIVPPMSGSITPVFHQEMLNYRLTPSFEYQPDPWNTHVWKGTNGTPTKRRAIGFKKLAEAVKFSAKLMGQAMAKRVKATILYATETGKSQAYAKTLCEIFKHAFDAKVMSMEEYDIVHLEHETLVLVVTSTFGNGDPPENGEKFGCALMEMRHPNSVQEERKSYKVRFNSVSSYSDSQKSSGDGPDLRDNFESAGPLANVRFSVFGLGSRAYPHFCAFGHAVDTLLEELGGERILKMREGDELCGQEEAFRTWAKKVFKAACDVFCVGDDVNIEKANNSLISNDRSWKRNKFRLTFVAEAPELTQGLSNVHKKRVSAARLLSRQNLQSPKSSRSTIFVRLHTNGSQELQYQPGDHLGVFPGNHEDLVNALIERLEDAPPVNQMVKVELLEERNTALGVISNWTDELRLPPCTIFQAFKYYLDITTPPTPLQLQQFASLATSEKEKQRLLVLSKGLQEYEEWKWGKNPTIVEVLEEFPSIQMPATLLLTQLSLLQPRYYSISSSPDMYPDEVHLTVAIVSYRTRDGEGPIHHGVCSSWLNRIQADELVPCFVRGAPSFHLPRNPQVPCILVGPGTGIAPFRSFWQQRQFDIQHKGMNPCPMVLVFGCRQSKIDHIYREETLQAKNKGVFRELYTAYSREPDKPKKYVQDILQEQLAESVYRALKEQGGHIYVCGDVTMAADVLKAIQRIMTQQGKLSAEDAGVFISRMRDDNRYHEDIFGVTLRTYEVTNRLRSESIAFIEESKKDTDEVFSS
Sequence of Nitric oxide synthase, inducible (P35228 whole entry): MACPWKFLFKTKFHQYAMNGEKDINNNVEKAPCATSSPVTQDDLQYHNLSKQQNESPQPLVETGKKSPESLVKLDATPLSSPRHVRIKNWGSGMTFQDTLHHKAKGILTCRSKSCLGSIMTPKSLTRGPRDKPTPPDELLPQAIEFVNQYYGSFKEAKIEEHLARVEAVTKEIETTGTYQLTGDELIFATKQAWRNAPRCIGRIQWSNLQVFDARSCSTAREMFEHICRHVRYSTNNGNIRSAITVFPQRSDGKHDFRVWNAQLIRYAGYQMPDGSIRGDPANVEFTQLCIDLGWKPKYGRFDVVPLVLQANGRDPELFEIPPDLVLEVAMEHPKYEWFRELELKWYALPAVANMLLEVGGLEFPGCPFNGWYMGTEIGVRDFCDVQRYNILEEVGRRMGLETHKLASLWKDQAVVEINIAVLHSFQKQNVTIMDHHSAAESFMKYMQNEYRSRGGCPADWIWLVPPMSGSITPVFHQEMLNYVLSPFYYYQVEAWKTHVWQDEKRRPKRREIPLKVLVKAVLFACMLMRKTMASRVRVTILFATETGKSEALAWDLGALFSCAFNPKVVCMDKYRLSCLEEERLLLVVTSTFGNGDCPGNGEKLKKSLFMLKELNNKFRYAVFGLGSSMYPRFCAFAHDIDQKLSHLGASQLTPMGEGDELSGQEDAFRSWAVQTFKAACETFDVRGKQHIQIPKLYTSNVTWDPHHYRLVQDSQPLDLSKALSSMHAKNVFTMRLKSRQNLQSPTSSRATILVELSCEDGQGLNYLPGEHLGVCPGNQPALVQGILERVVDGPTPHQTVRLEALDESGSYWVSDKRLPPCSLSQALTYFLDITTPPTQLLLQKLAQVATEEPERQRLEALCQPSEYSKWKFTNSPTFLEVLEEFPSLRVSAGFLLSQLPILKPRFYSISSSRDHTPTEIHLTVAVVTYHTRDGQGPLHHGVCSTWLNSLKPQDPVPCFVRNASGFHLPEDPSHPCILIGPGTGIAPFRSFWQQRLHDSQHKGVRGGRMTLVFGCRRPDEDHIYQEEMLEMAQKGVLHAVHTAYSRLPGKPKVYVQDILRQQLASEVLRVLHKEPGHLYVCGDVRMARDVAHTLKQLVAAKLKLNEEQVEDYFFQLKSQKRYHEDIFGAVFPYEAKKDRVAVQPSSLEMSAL

IC50 [1] [µM] | IC50 (Nitric oxide synthase 1) [µM] | IC50 (Nitric oxide synthase 3) [µM] | Selectivity [2] | Selectivity [3] | Structure (SMILES)
9.8 | 6.8 | 90 | – | – | N=C1CCCCCCCN1
2 | 3.5 | 16 | 1.8 | 8 | NC1=NCCCCC1
26 | 20 | 93 | 0.8 | 3.6 | NC1=NCCC1
– | – | – | 0.7 | 9.2 | N/C1=N/CCCCCCC1
25 | 17 | 87 | 0.7 | 3.5 | NC1=NCCCN1
1.8 | 3.7 | 8.2 | 2.1 | 4.6 | NC1=NCCCO1
10 | 10 | 59 | – | – | NC1=NCCCCCC1
4.6 | 61 | 138 | 13 | 30 | CC(=N)NCCCC[C@H](N)C(=O)O [L-NIL]
2.9 | 3.2 | 7.1 | 1.1 | 2.4 | NC1=NCCCS1
1 | – | 4.7 | – | – | N=C1CCCCN1
– | – | – | 1 | 5.9 | N/C1=N/CCCCCC1
